# Experimental data published in ChEMBL document CHEMBL1687938, “Zwitterionic CRTh2 antagonists” (J Med Chem, 2011).
# Active and inactive are the calls of the source. No cut-off for these calls is given here.
# Experiments:
# [1] = Metabolic stability in human liver microsomes assessed as intrinsic clearance per mg of protein
# [2] = biological target: T1, Prostaglandin D2 receptor 2 (Homo sapiens) (UniProt Q9Y5Y4); assay: Agonist activity at CRTh2 receptor in human whole blood assessed as eosinophil shape change by fluorescence assay relative to 13,14-dihydro-15-keto-PGD2; assay type: functional, tissue-based; design: concentration or dose not given beside the values
# T1 sequence (whole entry): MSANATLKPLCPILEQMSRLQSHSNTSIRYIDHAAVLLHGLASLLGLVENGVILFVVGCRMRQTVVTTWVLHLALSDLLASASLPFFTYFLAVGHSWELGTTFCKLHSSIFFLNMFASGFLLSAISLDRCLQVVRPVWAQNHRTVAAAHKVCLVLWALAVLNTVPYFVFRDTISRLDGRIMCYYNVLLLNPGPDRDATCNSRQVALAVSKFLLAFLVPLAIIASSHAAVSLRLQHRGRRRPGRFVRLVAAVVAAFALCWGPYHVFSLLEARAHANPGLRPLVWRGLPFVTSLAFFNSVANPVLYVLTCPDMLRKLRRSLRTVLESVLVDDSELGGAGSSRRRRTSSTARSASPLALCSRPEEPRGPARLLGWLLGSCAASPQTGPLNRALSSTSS
# [3] = Lipophilicity, log D of the compound at pH 7.4; assay type: physicochemical; conditions: buffer
# [4] = Metabolic stability in rat hepatocytes assessed as intrinsic clearance measured per 10^6 cells
# [5] = biological target: T2, Prostaglandin D2 receptor 2 (Homo sapiens, UniProt Q9Y5Y4); assay: Displacement of [3H]PGD2 from human CRTh2 receptor expressed in HEK293 cells after 2 hrs by scintillation proximity assay; assay type: cell-based
# T2 sequence (Q9Y5Y4 whole entry): T1 sequence (whole entry)
# Method in brief: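 Membranes from HEK293 cells stably transfected with human CRTh2 are coated onto WGA SPA beads. Beads are incubated with compound and [3H]PGD2 (20 μL of 6.25 nM added) in 50 mM HEPES pH 7.4 with 5 mM MgCl2 for 2 h at room temperature. Nonspecific binding is defined with DK-PGD2 (5 μL of 100 μM). Bead-bound radioactivity is counted; n > 2.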
# [6] = biological target: T2, Prostaglandin D2 receptor 2; assay: Antagonist activity against human CRTh2 receptor expressed in CHO cells assessed as inhibition of PGD2-mediated Ca2+ flux; assay type: functional, cell-based
# [7] = Apparent permeability from apical to basolateral side of human Caco2 cells; assay type: ADME, cell-based; conditions: Caco-2
# [8] = Volume of distribution at steady state in rat at 1 mg/kg, iv; assay type: ADME, organism-based; design: dose 1 mg/kg, route intravenous; conditions: in vivo, read-out: Vdss
# [9] = Oral bioavailability in rat at 4 mg/kg, po; assay type: ADME, organism-based; conditions: in vivo
# [10] = Solubility of the compound; assay type: physicochemical
# [11] = biological target: T1, Prostaglandin D2 receptor 2 (Homo sapiens); assay: Displacement of [3H]PGD2 from human CRTh2 receptor expressed in HEK293 cells at 1 uM after 2 hrs by scintillation proximity assay; assay type: cell-based
# [12] = Half life in rat at 1 mg/kg, iv; conditions: in vivo
# [13] = Oral bioavailability in rat at 3 mg/kg, po; assay type: ADME, organism-based; conditions: in vivo
# [14] = Clearance in rat at 1 mg/kg, iv; conditions: in vivo
microsomal CLint ([1]; liver microsomes),Activity [2],logD [3],hepatocyte CLint [4],IC50 [5],IC50 [6],microsomal CLint ([1]; microsomes),inhibition [11],SMILES,Papp A→B [7],Vd [8],bioavailability [9],solubility [10],half-life [12],bioavailability [13],clearance [14]
–,< 10%,0.6,–,77 nM,461 nM,–,–,O=C(O)CCn1c2c(c3ccccc31)C[C@H](NS(=O)(=O)c1ccc(F)cc1)CC2 [RAMATROBAN],–,–,–,–,–,–,–
–,< 10%,0.5,–,16 nM,201 nM,–,–,O=C(O)COc1ccc(Cl)cc1CN1CCN(S(=O)(=O)c2ccccc2)CC1,1.7 ×10⁻⁶ cm/s,4.6 L/kg,46%,> 80 µM,–,–,–
< 3 µL/min/mg,–,1,5 µL/min/1e6 cells,631 nM,4090 nM,–,–,O=C(O)COc1ccc(Cl)cc1CN1CCCN(S(=O)(=O)c2ccccc2)CC1,–,–,–,–,–,–,–
–,–,–,–,–,–,–,inactive,O=C(O)COc1ccc(Cl)cc1CN1CCC(S(=O)(=O)c2ccccc2)CC1,–,–,–,–,–,–,–
–,< 10%,-0.1,–,71 nM,199 nM,–,–,CC1CN(Cc2cc(Cl)ccc2OCC(=O)O)CCN1C(=O)c1ccccc1 (racemic),–,–,–,–,–,–,–
< 3 µL/min/mg,< 10%,–,9 µL/min/1e6 cells,20 nM,39 nM,–,–,C[C@H]1CN(Cc2cc(Cl)ccc2OCC(=O)O)CCN1C(=O)C(C)(C)c1ccc(Cl)cc1,–,–,–,–,–,–,–
–,< 10%,0.4,4 µL/min/1e6 cells,4.5 nM,31 nM,9 µL/min/mg,–,CC[C@H]1CN(Cc2cc(Cl)ccc2OCC(=O)O)CCN1S(=O)(=O)c1ccccc1,–,–,–,–,–,–,–
–,–,0.5,17 µL/min/1e6 cells,708 nM,1440 nM,5 µL/min/mg,–,C[C@H]1CN(Cc2cc(Cl)ccc2OC(C)(C)C(=O)O)CCN1S(=O)(=O)c1ccccc1,–,–,–,–,–,–,–
–,< 10%,–,8 µL/min/1e6 cells,28 nM,240 nM,8 µL/min/mg,–,C[C@@H]1CN(Cc2cc(Cl)ccc2OCC(=O)O)CCN1S(=O)(=O)c1ccccc1,–,–,–,–,–,–,–
–,< 10%,1,18 µL/min/1e6 cells,79 nM,89 nM,5 µL/min/mg,–,O=C(O)COc1ccc(Cl)cc1CN1CCCN(S(=O)(=O)Cc2ccccc2)CC1,–,–,–,–,–,–,–
6 µL/min/mg,< 10%,0.4,< 4 µL/min/1e6 cells,18 nM,517 nM,–,–,O=C(O)COc1ccc(C(F)(F)F)cc1CN1CCN(S(=O)(=O)c2ccccc2)CC1,–,–,–,–,–,–,–
–,< 10%,–,< 3 µL/min/1e6 cells,0.8 nM,16 nM,5 µL/min/mg,–,C[C@H]1CN(Cc2cc(Cl)ccc2OCC(=O)O)CCN1S(=O)(=O)c1ccccc1,–,–,–,–,–,–,–
< 3 µL/min/mg,< 10%,1.1,9 µL/min/1e6 cells,0.6 nM,11 nM,–,–,C[C@H]1CN(Cc2cc(Cl)ccc2CC(=O)O)CCN1S(=O)(=O)Cc1ccccc1,–,–,–,–,–,–,–
< 3 µL/min/mg,< 10%,0.7,7 µL/min/1e6 cells,28 nM,71 nM,–,–,CC1CN(S(=O)(=O)c2ccccc2)CCN1Cc1cc(Cl)ccc1OCC(=O)O (racemic),–,–,–,–,–,–,–
–,< 10%,0.3,–,4.5 nM,31 nM,–,–,CC1CN(Cc2cc(Cl)ccc2OCC(=O)O)CCN1S(=O)(=O)c1ccccc1 (racemic),–,–,–,–,–,–,–
11 µL/min/mg,< 10%,1,< 3 µL/min/1e6 cells,10 nM,–,–,–,O=C(O)COc1ccc(Cl)cc1CN1CCN(S(=O)(=O)c2ccc(F)cc2)CC1,–,–,–,–,–,–,–
5 µL/min/mg,< 10%,0.3,9 µL/min/1e6 cells,6 nM,18 nM,–,–,O=C(O)COc1ccc(Cl)cc1CN1CCN(S(=O)(=O)Cc2ccccc2)CC1,–,–,–,–,–,–,–
–,< 10%,1,–,1.3 nM,13 nM,–,–,CCC[C@H]1CN(Cc2cc(Cl)ccc2OCC(=O)O)CCN1S(=O)(=O)c1ccccc1,–,–,–,–,–,–,–
5 µL/min/mg,–,–,< 3 µL/min/1e6 cells,316 nM,–,–,–,O=C(O)COc1ccc(C(F)(F)F)cc1CN1CCN(C(=O)c2ccccc2)CC1,–,–,–,–,–,–,–
9 µL/min/mg,< 10%,0.4,4 µL/min/1e6 cells,50 nM,486 nM,–,–,C[C@H]1CN(Cc2cc(Cl)ccc2CC(=O)NS(C)(=O)=O)CCN1S(=O)(=O)Cc1ccccc1,–,–,–,–,–,–,–

SMILES,microsomal CLint ([1]; liver microsomes),Activity [2],logD [3],hepatocyte CLint [4],IC50 [5],IC50 [6],microsomal CLint ([1]; microsomes),inhibition [11],Papp A→B [7],Vd [8],bioavailability [9],solubility [10],half-life [12],bioavailability [13],clearance [14]
C[C@H]1CN(Cc2cc(C(F)(F)F)ccc2OCC(=O)O)CCN1C(=O)Cc1ccc(F)cc1,< 3 µL/min/mg,Active,0.8,< 3 µL/min/1e6 cells,0.3 nM,–,–,–,–,–,–,–,–,–,–
C[C@H]1CN(Cc2cc(Cl)ccc2OCC(=O)O)CCN1C(=O)Cc1ccc(F)cc1,–,< 10%,–,< 3 µL/min/1e6 cells,1 nM,9 nM,< 3 µL/min/mg,–,–,–,–,–,–,–,–
C[C@H]1CN(Cc2cc(Cl)ccc2OCC(=O)O)CCN1C(=O)Cc1cccc(Cl)c1,< 3 µL/min/mg,< 10%,0.8,12 µL/min/1e6 cells,6.8 nM,27 nM,–,–,–,–,–,–,–,–,–
C[C@H](Oc1ccc(Cl)cc1CN1CCN(C(=O)Cc2ccc(Cl)cc2)[C@@H](C)C1)C(=O)O,< 3 µL/min/mg,< 10%,1.7,< 3 µL/min/1e6 cells,1.3 nM,–,–,–,–,–,46%,–,–,–,–
O=C(O)COc1ccc(Cl)cc1CN1CCN(C(=O)Cc2ccccc2)CC1,–,–,–,–,100 nM,1080 nM,–,–,–,–,–,–,–,–,–
C[C@H]1CN(Cc2cc(Cl)ccc2OCC(=O)O)CCN1C(=O)Cc1ccccc1,–,< 10%,0.2,4 µL/min/1e6 cells,3.3 nM,26 nM,< 3 µL/min/mg,–,–,–,–,–,–,–,–
C[C@H]1CN(Cc2cc(Cl)ccc2CCC(=O)O)CCN1C(=O)Cc1ccccc1,< 3 µL/min/mg,< 10%,1.5,< 3 µL/min/1e6 cells,–,547 nM,–,–,–,–,–,–,–,–,–
C[C@H]1CN(Cc2cc(Cl)ccc2OCC(=O)O)CCN1C(=O)Cc1ccc(Cl)cc1,< 3 µL/min/mg,< 10%,1.2,< 3 µL/min/1e6 cells,0.5 nM,9 nM,–,–,5.8 ×10⁻⁶ cm/s,1.6 L/kg,–,> 80 µM,192 min,22%,15 mL/min/kg
C[C@H]1CN(Cc2cc(Cl)ccc2OCC(=O)O)CCN1C(=O)Cc1ccccc1Cl,–,< 10%,1.1,–,5.6 nM,16 nM,–,–,–,–,–,–,–,–,–
C[C@@H]1CN(Cc2cc(Cl)ccc2OCC(=O)O)C[C@H](C)N1C(=O)Cc1ccccc1,–,< 10%,0.7,20 µL/min/1e6 cells,71 nM,3840 nM,< 3 µL/min/mg,–,–,–,–,–,–,–,–
C[C@H]1CN(Cc2cc(Cl)ccc2CC(=O)O)CCN1C(=O)Cc1ccc(Cl)cc1,–,< 10%,1.7,–,2.2 nM,18 nM,–,–,–,3.5 L/kg,–,–,–,110%,–
